The source made the active and inactive calls.
Assays:
Format in all cases: functional
[1] = test system: K562; test: Effect on C0MMD1 gene expression in human K562 cells assessed as change in mRNA transcript expression at 10 nM after 48 hrs by DNA microarray analysis relative to control
In short: (§1)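 Transcripts were profiled on Affymetrix GeneChip Human Gene 1.0 ST arrays in K562 cells treated at 10 nM. Treated cells were collected at 6, 12, 24 and 48 h; untreated controls were collected at 48 h. Transcripts changed at least twofold versus control were scored.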

[2] = test system: K562; test: Effect on HIST2H2AA gene expression in human K562 cells assessed as change in mRNA transcript expression at 10 nM after 48 hrs by DNA microarray analysis relative to control
In short: (§2)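 K562 CML cells (b3a2 Bcr-Abl) in standard ATCC-recommended culture, exposed once to 10 nM conjugate and harvested at 48 h. Untreated controls were also collected at 48 h. Transcripts were profiled on Human Gene 1.0 ST whole-genome oligonucleotide arrays, and each treated level was expressed relative to the untreated control, with a cutoff of at least twofold change.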

[3] = test system: K562; test: Effect on HIST1H2AH gene expression in human K562 cells assessed as change in mRNA transcript expression at 10 nM after 48 hrs by DNA microarray analysis relative to control; in short: as §1
[4] = test system: K562; test: Effect on HIST1H2A gene expression in human K562 cells assessed as change in mRNA transcript expression at 10 nM after 48 hrs by DNA microarray analysis relative to control; in short: as §1
[5] = test system: K562; test: Effect on TMEM126A gene expression in human K562 cells assessed as change in mRNA transcript expression at 10 nM after 48 hrs by DNA microarray analysis relative to control
In short: (§3)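 K562 CML cells (b3a2 Bcr-Abl) kept under standard culture conditions were exposed to 10 nM conjugate and harvested at 6, 12, 24 and 48 h. Untreated controls were harvested at 48 h. Whole-transcript oligonucleotide microarray profiling was done, and changes of at least twofold versus control were scored.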

[6] = test system: K562; test: Effect on EIF4B gene expression in human K562 cells assessed as change in mRNA transcript expression at 10 nM after 48 hrs by DNA microarray analysis relative to control; in short: as §1
[7] = test system: K562; test: Effect on LOC10012 gene expression in human K562 cells assessed as change in mRNA transcript expression at 10 nM after 48 hrs by DNA microarray analysis relative to control; in short: as §2
[8] = test system: K562; test: Effect on SLFN14 gene expression in human K562 cells assessed as change in mRNA transcript expression at 10 nM after 48 hrs by DNA microarray analysis relative to control; in short: as §2
[9] = test system: K562; test: Induction of apoptosis in human K562 cells assessed as viable cells at 125 nM after 48 hrs by annexin-V FITC and propidium iodide staining-based FACS analysis; conditions: K562, 48 h, read-out: Activity
In short: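 K562 cells were exposed to conjugate in culture medium for 48 h, then stained with annexin V-FITC plus propidium iodide. Cell populations were quantified by flow cytometry.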

[10] = test system: K562; test: Effect on GTDC1 gene expression in human K562 cells assessed as change in mRNA transcript expression at 10 nM after 48 hrs by DNA microarray analysis relative to control; in short: as §1
[11] = test system: K562; test: Effect on HIST1H3J gene expression in human K562 cells assessed as change in mRNA transcript expression at 10 nM after 48 hrs by DNA microarray analysis relative to control; in short: as §1
[12] = test system: K562; test: Effect on THBS1 gene expression in human K562 cells assessed as change in mRNA transcript expression at 10 nM after 48 hrs by DNA microarray analysis relative to control; in short: as §3
[13] = test system: K562; test: Effect on DHFR gene expression in human K562 cells assessed as change in mRNA transcript expression at 10 nM after 48 hrs by DNA microarray analysis relative to control; in short: as §1
[14] = test system: K562; test: Cell cycle arrest in human K562 cells assessed as increase in accumulation at G2/M phase at 125 to 250 nM after 48 hrs propidium iodide staining-based FACS analysis
In short: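 K562 cells, from ATCC and kept under ATCC-recommended conditions, were treated for 48 h and pelleted at 200g for 5 min. They were resuspended in PBS, fixed with prechilled 70% ethanol and stained with propidium iodide at 50 µg/mL. DNA content was read by flow cytometry to assign the G0–G1, S and G2–M fractions; sub-2C DNA content was taken as apoptosis.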

[15] = test system: K562; test: Effect on TXNIP gene expression in human K562 cells assessed as change in mRNA transcript expression at 10 nM after 48 hrs by DNA microarray analysis relative to control; in short: as §3
[16] = test system: K562; test: Effect on CREB3L1 gene expression in human K562 cells assessed as change in mRNA transcript expression at 10 nM after 48 hrs by DNA microarray analysis relative to control; in short: as §1
[17] = test system: K562; test: Effect on ATP1B2 gene expression in human K562 cells assessed as change in mRNA transcript expression at 10 nM after 48 hrs by DNA microarray analysis relative to control; in short: as §1
[18] = test system: K562; test: Effect on ITGB3 gene expression in human K562 cells assessed as change in mRNA transcript expression at 10 nM after 48 hrs by DNA microarray analysis relative to control; in short: as §2
[19] = test system: K562; test: Effect on RP11-195B gene expression in human K562 cells assessed as change in mRNA transcript expression at 10 nM after 48 hrs by DNA microarray analysis relative to control; in short: as §2
[20] = test system: K562; test: Effect on SLC7A8 gene expression in human K562 cells assessed as change in mRNA transcript expression at 10 nM after 48 hrs by DNA microarray analysis relative to control; in short: as §2
[21] = test system: K562; test: Effect on LGALS12 gene expression in human K562 cells assessed as change in mRNA transcript expression at 10 nM after 48 hrs by DNA microarray analysis relative to control; in short: as §2
[22] = test system: K562; test: Effect on LPHN3 gene expression in human K562 cells assessed as change in mRNA transcript expression at 10 nM after 48 hrs by DNA microarray analysis relative to control; in short: as §2
[23] = test system: K562; test: Effect on PLA2G6 gene expression in human K562 cells assessed as change in mRNA transcript expression at 10 nM after 48 hrs by DNA microarray analysis relative to control; in short: as §2
[24] = test system: K562; test: Effect on C3 gene expression in human K562 cells assessed as change in mRNA transcript expression at 10 nM after 48 hrs by DNA microarray analysis relative to control; in short: as §1
[25] = test system: K562; test: Effect on PYROXD1 gene expression in human K562 cells assessed as change in mRNA transcript expression at 10 nM after 48 hrs by DNA microarray analysis relative to control; in short: as §2
[26] = test system: K562; test: Effect on LOC85389 gene expression in human K562 cells assessed as change in mRNA transcript expression at 10 nM after 48 hrs by DNA microarray analysis relative to control; in short: as §2
[27] = test system: K562; test: Effect on HIST2H2B gene expression in human K562 cells assessed as change in mRNA transcript expression at 10 nM after 48 hrs by DNA microarray analysis relative to control; in short: as §2

CC(=O)Nc1cn(C)c(C(=O)Nc2cn(C)c(C(=O)NCCC(=O)Nc3cn(C)c(C(=O)NCCCC(=O)Nc4cc(C(=O)Nc5cn(C)c(C(=O)Nc6ccc7[nH]c(C(=O)N8CC(CCl)c9c8cc(O)c8ccccc98)cc7c6)n5)n(C)c4)n3)n2)n1 (configuration not stated)
active: Activity [14]
80.3%: viability at 0.125 µM [9]
>=2: fold change (FC) [1] | fold change (FC) [2] | fold change (FC) [3] | fold change (FC) [4] | fold change (FC) [5] | fold change (FC) [6] | fold change (FC) [7] | fold change (FC) [8] | fold change (FC) [10] | fold change (FC) [11] | fold change (FC) [12] | fold change (FC) [13] | fold change (FC) [15] | fold change (FC) [16] | fold change (FC) [17] | fold change (FC) [18] | fold change (FC) [19] | fold change (FC) [20] | fold change (FC) [21] | fold change (FC) [22] | fold change (FC) [23] | fold change (FC) [24] | fold change (FC) [25] | fold change (FC) [26] | fold change (FC) [27]

— ChEMBL document CHEMBL1157704, “Potent activity against K562 cells by polyamide-seco-CBI conjugates targeting histone H4 genes” (Bioorg Med Chem, 2010)
